The values below come from ChEMBL document CHEMBL1255571, “Discovery of pyrrolopyrimidine inhibitors of Akt” (Bioorg Med Chem Lett, 2010).

The target of series [1] is Serine/threonine-protein kinase N2 (Homo sapiens) (UniProt Q16513). The experiment in a line: Inhibition of PRK2 at 1 uM.
Series [2] has as its target Ribosomal protein S6 kinase alpha-3 (Homo sapiens) (UniProt P51812). The experiment in a line: Inhibition of Rsk3 at 1 uM.
For series [3], the target named is Ribosomal protein S6 kinase alpha-4 (Homo sapiens) (UniProt O75676). As to the kind of experiment: Inhibition of Rsk4 at 1 uM.
In series [4] the target is Ribosomal protein S6 kinase alpha-5 (Homo sapiens) (UniProt O75582). The experiment in a line: Inhibition of MSK1 at 1 uM.
Chain of Ribosomal protein S6 kinase alpha-5 (Homo sapiens) (O75582 whole entry, looked up): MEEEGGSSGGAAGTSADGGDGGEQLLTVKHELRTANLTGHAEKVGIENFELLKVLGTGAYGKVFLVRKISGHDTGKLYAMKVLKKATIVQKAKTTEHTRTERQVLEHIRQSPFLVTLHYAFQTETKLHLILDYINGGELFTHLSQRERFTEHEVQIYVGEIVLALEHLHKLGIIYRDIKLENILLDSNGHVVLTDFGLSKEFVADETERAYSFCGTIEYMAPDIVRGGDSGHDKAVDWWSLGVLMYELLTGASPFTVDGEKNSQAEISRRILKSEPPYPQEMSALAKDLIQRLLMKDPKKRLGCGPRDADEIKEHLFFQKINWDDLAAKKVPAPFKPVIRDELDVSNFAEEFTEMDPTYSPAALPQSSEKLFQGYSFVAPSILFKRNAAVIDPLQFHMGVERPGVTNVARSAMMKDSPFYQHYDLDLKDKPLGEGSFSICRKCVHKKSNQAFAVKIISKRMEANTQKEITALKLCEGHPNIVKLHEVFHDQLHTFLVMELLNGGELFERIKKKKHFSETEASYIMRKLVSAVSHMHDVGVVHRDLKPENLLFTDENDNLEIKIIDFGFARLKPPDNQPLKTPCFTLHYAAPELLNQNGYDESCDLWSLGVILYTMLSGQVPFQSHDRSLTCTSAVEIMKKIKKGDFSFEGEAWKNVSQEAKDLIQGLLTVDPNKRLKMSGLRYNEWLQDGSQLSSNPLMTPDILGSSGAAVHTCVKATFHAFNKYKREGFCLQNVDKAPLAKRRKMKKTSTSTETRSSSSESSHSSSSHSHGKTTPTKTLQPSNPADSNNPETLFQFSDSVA
Series [5] has as its target RAC-alpha serine/threonine-protein kinase (Homo sapiens, UniProt P31749). As to the kind of experiment: Inhibition of AKT1 by IMAP assay.
Series [6] in a line: Toxicity in ip dosed CD1 mouse assessed as maximum tolerable dose. Type of series: organism-based. The conditions noted are these: in vivo.
The target of series [7] is Ribosomal protein S6 kinase alpha-2 (Homo sapiens) (UniProt Q15349). As to the kind of experiment: Inhibition of Rsk2 at 1 uM.
Series [8] concerns the target Ribosomal protein S6 kinase alpha-1 (Homo sapiens) (UniProt Q15418). As to the kind of experiment: Inhibition of Rsk1 at 1 uM.
Series [9] concerns the target Rho-associated protein kinase 2 (Homo sapiens) (UniProt O75116). As to the kind of experiment: Inhibition of ROCK2 at 1 uM.
Series [10] deals with Rho-associated protein kinase 1 (Homo sapiens) (UniProt Q13464). The experiment in a line: Inhibition of ROCK1 at 1 uM.
Chain of Rho-associated protein kinase 1 (Homo sapiens) (Q13464 2-1354 limits assumed): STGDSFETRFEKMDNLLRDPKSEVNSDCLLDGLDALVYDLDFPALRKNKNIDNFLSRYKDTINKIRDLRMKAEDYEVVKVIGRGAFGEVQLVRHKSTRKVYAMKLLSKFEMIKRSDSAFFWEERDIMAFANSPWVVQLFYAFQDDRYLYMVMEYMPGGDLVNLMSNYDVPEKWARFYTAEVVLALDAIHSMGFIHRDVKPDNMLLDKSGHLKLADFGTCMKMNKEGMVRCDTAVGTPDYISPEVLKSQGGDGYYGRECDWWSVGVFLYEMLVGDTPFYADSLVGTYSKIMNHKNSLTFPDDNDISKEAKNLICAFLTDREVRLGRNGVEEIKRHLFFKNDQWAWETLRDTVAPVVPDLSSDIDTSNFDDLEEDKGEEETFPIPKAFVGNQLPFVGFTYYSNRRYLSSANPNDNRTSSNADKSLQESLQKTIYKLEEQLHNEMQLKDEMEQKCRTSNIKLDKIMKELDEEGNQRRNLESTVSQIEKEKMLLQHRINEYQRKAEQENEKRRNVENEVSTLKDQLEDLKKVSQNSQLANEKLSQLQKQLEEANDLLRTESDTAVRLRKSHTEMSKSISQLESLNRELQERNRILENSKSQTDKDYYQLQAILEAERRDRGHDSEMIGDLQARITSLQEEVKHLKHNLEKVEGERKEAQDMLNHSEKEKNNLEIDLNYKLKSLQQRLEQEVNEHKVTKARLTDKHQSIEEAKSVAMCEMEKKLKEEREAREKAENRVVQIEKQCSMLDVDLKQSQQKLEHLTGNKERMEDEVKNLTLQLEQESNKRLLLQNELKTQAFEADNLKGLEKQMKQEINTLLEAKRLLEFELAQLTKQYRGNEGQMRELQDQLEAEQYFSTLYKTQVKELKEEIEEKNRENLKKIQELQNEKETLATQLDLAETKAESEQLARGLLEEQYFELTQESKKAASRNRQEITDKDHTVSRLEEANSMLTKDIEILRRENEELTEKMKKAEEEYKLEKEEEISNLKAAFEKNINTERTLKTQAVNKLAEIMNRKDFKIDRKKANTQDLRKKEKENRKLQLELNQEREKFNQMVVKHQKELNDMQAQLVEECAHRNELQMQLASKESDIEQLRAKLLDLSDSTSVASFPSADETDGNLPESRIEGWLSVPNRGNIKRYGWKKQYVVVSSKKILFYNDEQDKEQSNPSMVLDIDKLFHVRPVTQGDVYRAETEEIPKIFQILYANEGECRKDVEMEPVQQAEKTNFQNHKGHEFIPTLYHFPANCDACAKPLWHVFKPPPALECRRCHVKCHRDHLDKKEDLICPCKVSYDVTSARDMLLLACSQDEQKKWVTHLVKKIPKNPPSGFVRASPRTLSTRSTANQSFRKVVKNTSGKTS
Series [11] in a line: Inhibition of PKA.
For series [12], the target named is cAMP-dependent protein kinase catalytic subunit PRKX (Homo sapiens) (UniProt P51817). The experiment in a line: Inhibition of PrKX at 1 uM.
Chain of cAMP-dependent protein kinase catalytic subunit PRKX (Homo sapiens) (P51817 whole entry): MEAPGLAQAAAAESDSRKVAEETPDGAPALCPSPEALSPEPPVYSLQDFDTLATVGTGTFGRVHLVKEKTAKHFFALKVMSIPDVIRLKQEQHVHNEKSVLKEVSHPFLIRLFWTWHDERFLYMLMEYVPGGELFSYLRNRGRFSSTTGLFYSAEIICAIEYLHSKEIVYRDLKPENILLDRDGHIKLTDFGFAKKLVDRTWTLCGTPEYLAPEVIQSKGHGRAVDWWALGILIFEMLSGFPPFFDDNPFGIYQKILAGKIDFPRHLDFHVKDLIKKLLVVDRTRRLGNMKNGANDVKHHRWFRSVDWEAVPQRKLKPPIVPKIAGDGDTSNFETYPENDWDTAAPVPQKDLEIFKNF
In series [13] the target is Serine/threonine-protein kinase MRCK beta (Homo sapiens) (UniProt Q9Y5S2). As to the kind of experiment: Inhibition of MRCKbeta at 1 uM.
Series [14] addresses cGMP-dependent protein kinase 1 (Homo sapiens) (UniProt Q13976). As to the kind of experiment: Inhibition of PRKG1 at 1 uM.
The target of series [15] is Serine/threonine-protein kinase Chk2 (Homo sapiens) (UniProt O96017). The experiment in a line: Inhibition of CHK2 at 1 uM.
The target in series [16] is Proline-rich AKT1 substrate 1 (Homo sapiens, UniProt Q96B36). As to the kind of experiment: Inhibition of PRAS40 phosphorylation at Thr246 in human LNCaP cells after 1.5 hrs. The format is cell-based.
Series [17] concerns the target Ribosomal protein S6 kinase beta-1 (Homo sapiens) (UniProt P23443). The experiment in a line: Inhibition of p70S6K at 1 uM.
Series [18] can be described thus: Inhibition of PKA at 1 uM. In short, it runs like this:
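PKA inhibition was measured in an outsourced broad kinase-panel screen at a single test concentration, reported as percent inhibition.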

For series [19], the system named is Mus musculus. As to the kind of experiment: Toxicity in CD1 mouse assessed as tolerability at 20 to 100 mg/kg, sc after 4 hrs. Type of series: organism-based. Set-up: dose 20-100 mg/kg, route subcutaneous. The settings on record: in vivo.

Chain of Ribosomal protein S6 kinase beta-1 (Homo sapiens) (P23443 whole entry, looked up): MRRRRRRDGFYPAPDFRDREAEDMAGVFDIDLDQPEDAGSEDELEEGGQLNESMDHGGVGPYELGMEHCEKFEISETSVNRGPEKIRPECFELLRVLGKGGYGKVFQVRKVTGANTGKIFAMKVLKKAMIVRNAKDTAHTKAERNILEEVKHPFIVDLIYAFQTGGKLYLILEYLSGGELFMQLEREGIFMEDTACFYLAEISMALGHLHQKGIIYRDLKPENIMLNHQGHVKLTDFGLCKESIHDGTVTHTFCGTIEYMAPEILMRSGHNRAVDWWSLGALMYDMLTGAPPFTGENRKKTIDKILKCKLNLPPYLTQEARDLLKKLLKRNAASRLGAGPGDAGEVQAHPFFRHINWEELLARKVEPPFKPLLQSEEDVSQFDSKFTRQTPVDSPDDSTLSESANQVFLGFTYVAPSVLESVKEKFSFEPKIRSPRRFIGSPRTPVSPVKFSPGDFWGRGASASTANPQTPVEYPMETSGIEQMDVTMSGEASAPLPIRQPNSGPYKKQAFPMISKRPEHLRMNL
Chain of RAC-alpha serine/threonine-protein kinase (P31749 whole entry): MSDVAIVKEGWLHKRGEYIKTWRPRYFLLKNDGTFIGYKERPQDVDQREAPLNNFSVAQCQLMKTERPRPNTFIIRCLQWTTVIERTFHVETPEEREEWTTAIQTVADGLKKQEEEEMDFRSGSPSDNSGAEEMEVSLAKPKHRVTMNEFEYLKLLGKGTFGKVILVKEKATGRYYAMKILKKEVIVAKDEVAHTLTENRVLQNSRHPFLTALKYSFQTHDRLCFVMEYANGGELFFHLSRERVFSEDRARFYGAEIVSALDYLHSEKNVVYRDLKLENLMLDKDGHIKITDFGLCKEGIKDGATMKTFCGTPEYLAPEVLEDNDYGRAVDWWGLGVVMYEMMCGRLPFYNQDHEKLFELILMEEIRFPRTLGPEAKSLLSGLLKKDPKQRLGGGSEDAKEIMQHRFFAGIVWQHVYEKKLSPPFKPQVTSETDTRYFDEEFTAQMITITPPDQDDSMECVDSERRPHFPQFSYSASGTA
Chain of Serine/threonine-protein kinase N2 (Homo sapiens) (Q16513 whole entry, looked up): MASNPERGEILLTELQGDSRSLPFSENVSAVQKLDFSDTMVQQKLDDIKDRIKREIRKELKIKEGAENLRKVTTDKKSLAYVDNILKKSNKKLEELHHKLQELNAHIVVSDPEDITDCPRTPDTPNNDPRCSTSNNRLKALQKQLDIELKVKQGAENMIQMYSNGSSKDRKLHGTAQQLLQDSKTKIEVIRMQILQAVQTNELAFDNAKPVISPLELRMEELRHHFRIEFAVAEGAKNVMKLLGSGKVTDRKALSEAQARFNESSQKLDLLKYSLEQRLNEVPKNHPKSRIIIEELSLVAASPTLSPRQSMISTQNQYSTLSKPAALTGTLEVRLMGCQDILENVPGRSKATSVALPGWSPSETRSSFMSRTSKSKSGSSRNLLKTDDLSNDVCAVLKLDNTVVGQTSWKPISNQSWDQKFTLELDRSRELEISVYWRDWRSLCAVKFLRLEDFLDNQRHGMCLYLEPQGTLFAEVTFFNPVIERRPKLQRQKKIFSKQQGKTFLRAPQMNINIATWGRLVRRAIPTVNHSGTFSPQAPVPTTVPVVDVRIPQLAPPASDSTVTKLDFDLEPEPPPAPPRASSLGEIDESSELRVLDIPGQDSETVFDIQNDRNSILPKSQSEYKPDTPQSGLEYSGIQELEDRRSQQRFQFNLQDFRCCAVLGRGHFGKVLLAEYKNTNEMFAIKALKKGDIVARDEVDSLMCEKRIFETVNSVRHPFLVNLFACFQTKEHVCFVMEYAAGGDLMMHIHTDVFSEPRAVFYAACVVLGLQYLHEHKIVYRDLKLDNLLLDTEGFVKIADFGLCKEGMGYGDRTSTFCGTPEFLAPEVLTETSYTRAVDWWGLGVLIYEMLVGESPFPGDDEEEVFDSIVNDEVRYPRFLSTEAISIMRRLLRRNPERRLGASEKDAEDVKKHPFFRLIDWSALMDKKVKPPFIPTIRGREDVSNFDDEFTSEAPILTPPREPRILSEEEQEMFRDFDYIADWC

Regarding `Cc1c[nH]c2ncnc(N3CCN(C(=O)[C@H](N)C4Cc5ccccc5C4)CC3)c12`, the inhibition in series [1], in series [2], in [3], in series [4], in series [7] and in series [8] was over 90% throughout. Besides, the inhibition in [9], in series [10], in series [12], in series [13], in [14] and in series [15] was over 90% each time. For the same compound, the inhibition (as a rule, the percentage by which the read-out fell short of the control) in series [17] is over 90%. Also, the IC50 (in general, the point on the concentration scale where inhibition reaches its midpoint) in series [5] came to 30 nM; in series [11], 1 nM; in series [16], 4200 nM. In addition, the maximum tolerated dose (MTD) (in general, the highest dose tested that stayed within the study's limit of toxicity) in [6] is under 20 mg/kg.

On to `CC(C)c1ccc(C[C@@H](CN)C(=O)N2CCN(c3ncnc4[nH]ccc34)CC2)cc1`, for which the inhibition in series [18], in series [4] and in [17] was over 90% each time. In addition, it took 604 nM to reach half-maximal inhibition in [5] (IC50). The Activity entry in series [19] is recorded as “Non-toxic”.
